Laboratory results published in publication PMC9530962 (Redox Biology, 2022).
Where two headings read alike, the source gives them in different places. Values belong to the compound of their own block, whether it stands above or below them.

Experiments:
NRK52E cells [1] = type: cell-based
[2] = test system: TNF-α/NF-κB signaling pathway; type: cell-based; details: NRK52E
[3] = type: in vivo, SD rats
Summary of the method: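 Male SD rats (8 weeks, 200 ± 20 g) were acclimated for 1 week. Each rat got one intragastric dose of AAI, alone or with lycopene; controls were n = 6. Three rats were killed at each time point: 0.25, 0.5, 1, 2, 4, 8, 12, 24 and 48 h. Kidney (0.3–1 g) was homogenized in normal saline at 1:3 (w:v), and AAI was measured by HPLC.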

[4] = test system: C57BL/6 mice with renal injury induced by aristolochic acid exposure; experiment: Renal function, kidney injury markers and oxidative stress markers in AAN mice; type: in vivo; details: for Cr and BUN levels in the serum: mice
Summary of the method: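 C57BL/6 AAN model: AAI 10 mg/kg/day intragastric for 28 days, with LYC 5 or 20 mg/kg/day given separately. Blood was taken 24 h after the last dose and centrifuged at room temperature for serum. Serum creatinine and BUN were measured with commercial kits, and serum KIM-1 and NGAL by ELISA. MDA, SOD, T-AOC and GSH-PX were measured with commercial kits.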

[5] = test system: C57BL/6 mice with renal injury induced by aristolochic acid exposure; type: in vivo
NRK52E cytotoxicity = type: cell-based; details: rat, NRK52E renal tubular epithelial cells
Summary of the method: (§1)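 NRK52E rat tubular epithelial cells were seeded at 8000 cells/well. Treatment was 24 h with AAI (0–80 μM) or LYC (0–40 μM), or AAI 40 μM with LYC 5 or 10 μM; drug went in by medium change at 40–50% density. CCK-8 (10% in serum-free DMEM) was added for 2 h at 37 °C and A450 read. Viability % = (OD sample − OD blank)/(OD control − OD blank) × 100. Morphology and confluence were viewed by light microscopy.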

NRK52E cells [6] = experiment: NRK52E cytotoxicity; type: cell-based; details: NRK52E
Summary of the method: as §1

[7] = test system: Nrf2-HO-1 antioxidant pathway; type: cell-based; details: NRK52E
[8] = test system: C57BL/6 mice with renal injury induced by aristolochic acid exposure; experiment: AAN mouse model: body weight, kidney coefficient, HE/PAS histopathology; type: in vivo
Summary of the method: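 Male SPF C57BL/6 mice (6 weeks, 18–20 g) were acclimated for 1 week, then split into 5 groups (n = 6). Dosing was intragastric for 28 days, with vehicle 0.5% CMC. AAI 10 mg/kg/day was given at 13:00, and LYC 5 or 20 mg/kg/day at 08:00. Mice were killed 24 h after the last dose. Kidney coefficient = kidney/body weight. Kidney sections were stained with HE, PAS and Masson and scored for histopathology and tubular injury.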

[9] = oral gavage of lycopene; ref Previous studies; cited from earlier work
[10] = HPLC determination of lycopene content in rat kidney after oral gavage; type: in vivo, SD rats; details: rats
Summary of the method: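 Rats (male SD) got one intragastric dose of AAI plus lycopene, and three were killed per time point (0.25–48 h). For each sample, 0.5 g kidney was homogenized with 1 ml saline. Protein in 100 μL homogenate was precipitated with 100 μL absolute ethanol, then 200 μL n-hexane (0.01% BHT) was added. HPLC used a C18 column (150 × 4.6 mm, 5 μm) with methanol:acetonitrile:dichloromethane 50:33:17, detection at 472 nm, 25 °C.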

[11] = test system: Nrf2 antioxidant system, NF-κB signaling pathway and apoptosis-related genes in kidney; experiment: Nrf2 system, NF-κB pathway and apoptosis gene expression in kidneys of AAN mice; type: in vivo, C57BL/6 mice
Aristolochic lactam = type: in vivo; details: rats, after oral gavage of AAI
[12] = mice, AAN group (AAI 10 mg/kg/day, 28 days)

Compound: COc1cccc2c1cc([N+](=O)[O-])c1c(C(=O)O)cc3c(c12)OCO3 [AAI, Aristolochic acid A]
number of apoptotic cells (early and late) (NRK52E cells [1]; AAI group vs control, flow cytometry): significantly increased | expression of NF-κB-p65, TNF-α, and IL-6 ([2]; AAI group vs control): increased | NF-κB-P65 nuclear expression ([2]; AAI group, immunofluorescence): significantly increased | AA-I contents in kidney ([3]; rats, Group AAI + LYC, 15min after intragastric administration): 0 | AA-I contents in kidney ([3]; rats, Group AAI + LYC, 30min): 7.955 ± 0.8107 | AA-I contents in kidney ([3]; rats, Group AAI + LYC, 1h): 0 | AA-I contents in kidney ([3]; rats, Group AAI + LYC, 2h): 1.516 ± 0.1493 | AA-I contents in kidney ([3]; rats, Group AAI + LYC, 4h): 0 | AA-I contents in kidney ([3]; rats, Group AAI + LYC, 8h): 0 | AA-I contents in kidney ([3]; rats, Group AAI + LYC, 12h): 0 | AA-I contents in kidney ([3]; rats, Group AAI + LYC, 24h): 0 | AA-I contents in kidney ([3]; rats, Group AAI + LYC, 48h): 0 | AA-I contents in kidney ([3]; rats, Group AAI, 15min after intragastric administration): 0 | AA-I contents in kidney ([3]; rats, Group AAI, 30min): 8.546 ± 1.478 | AA-I contents in kidney ([3]; rats, Group AAI, 1h): 0 | AA-I contents in kidney ([3]; rats, Group AAI, 2h): 1.616 ± 0.04743 | AA-I contents in kidney ([3]; rats, Group AAI, 4h): 0 | AA-I contents in kidney ([3]; rats, Group AAI, 8h): 0 | AA-I contents in kidney ([3]; rats, Group AAI, 12h): 0 | AA-I contents in kidney ([3]; rats, Group AAI, 24h): 0 | AA-I contents in kidney ([3]; rats, Group AAI, 48h): 0 | time after feeding at which AAI has been metabolized completely in the kidney ([3]; rats, oral gavage of AAI): 2 h | Cr and BUN levels in the serum ([4]; AAN group vs control): significantly higher | renal interstitium fibrosis (MASSON staining) ([5]; mice, AAN group vs control): severely fibrotic | expression of IL-12 in the kidneys ([5]; model mice vs control): decreased | expression of TNF-α, IL-6, IL-10 in the kidneys ([5]; model mice vs control): increased | viability at 24 h, 40 μM (NRK52E cytotoxicity): 60% | degree of cell fusion (NRK52E cells [6]; AAI group, light microscopy): about 50% | expression of Nrf2, Keap-1, HO-1, NQO1, GSH-PX, and SOD ([7]; AAI exposure vs control): decreased | content of ROS ([7]; AAI group vs control): increased | contents of CR and BUN in the serum (preliminary experiment) ([8]; mice, AAI 10 mg/kg/day, vs normal control): significantly increased | body weight [8, 12]: significantly reduced | scores of renal histopathology and tubular injury [8, 12]: significantly increased | renal index ([8]; mice, AAN group (AAI 10 mg/kg/day, 28 days) vs control): significantly lower

Compound: CC(=O)O[C@@H]1CC[C@@]2(C)[C@@H](CC[C@]3(C)[C@@H]2C(=O)C=C2[C@@H]4[C@@H](C)[C@H](C)CC[C@]4(C)CC[C@]23C)[C@@]1(C)C(=O)O [AKBA, Acetyl-11-keto-β-boswellic acid]
expression of Bcl-2 ([2]; AKBA 40 μM, AAI 40 μM): increased | expression of NF-κB, TNF-α, Bax, Cleaved-Caspase3 ([2]; AKBA 40 μM, AAI 40 μM): decreased | content of ROS in the cells ([7]; AKBA 40 μM, AAI 40 μM): decreased | expression of Nrf2, keap-1, HO-1, NQO1 ([7]; AKBA 40 μM, AAI 40 μM): increased

Compound: Cc1ccccc1C(=O)N1CCc2cc(-c3nc(NC(=O)Cc4ccc5c(c4)OCO5)sc3C)ccc21 [ML385]
effect of LYC on apoptosis (DAPI staining) after the addition of ML385 (NRK52E cells [1]; AAI, LYC, ML385): the effect of LYC was inhibited | effect of LYC on NF-κB, TNF-α, Bax, Cleaved-Caspase-3 and BCL-2 expression when ML385 was added ([2]; ML385 5 μM, AAI 40 μM, LYC): significantly reduced or even ineffective

time of highest lycopene content in the kidney [10]: 6 h | lycopene content in the kidney after 24 h ([10]; 24 h): ~0 | content of AAI in the kidney of rats fed with lycopene compared with AAI alone ([3]; AAI + lycopene vs AAI alone): no significant difference
Compound: CC(C)=CCC/C(C)=C/C=C/C(C)=C/C=C/C(C)=C/C=C/C=C(C)/C=C/C=C(C)/C=C/C=C(\C)CCC=C(C)C [Lycopene]
time at which lycopene is most abundant in the kidney [9]: 6 to 8 h | expression of Bax, Cleaved-Caspase3, Cleaved-Caspase9, Bcl-2, Caspase-3, and Caspase-9 (NRK52E cells [1]; AAI plus LYC intervention, Western-blot and RT-PCR): reversed the expression of these proteins | number of apoptotic cells (NRK52E cells [1]; AAI plus LYC intervention, flow cytometry): significantly decreased | cellular mitochondrial damage (NRK52E cells [1]; AAI plus LYC intervention, transmission electron microscopy): significantly reduced | NF-κB-P65 nuclear expression ([2]; AAI plus LYC intervention, immunofluorescence): significantly decreased | expression of NF-κB-p65, TNF-α, IL-6, IkB and IL-12 ([2]; AAI plus LYC treatment): reversed the expression of these proteins | expression of IL-1β in the cells ([2]; LYC treatment vs AAI group, immunofluorescence): significantly decreased | expression of AAI-induced lipid peroxidation product (MDA) ([4]; AAN mice): significantly decreased | expression of antioxidant enzyme systems (T-AOC, SOD, and GSH-PX) ([4]; AAN mice): increased | expression levels of KIM-1 and NGAL induced by AAI ([4]; AAN mice, serum, ELISA): significantly reduced | Cr and BUN levels in the serum ([4]; LYC group): significantly lower | degree of renal fibrosis (MASSON staining) ([5]; AAN mice after LYC intervention): alleviated | expression of TNF-α, IL-6, IL-10 and IL-12 in the kidneys ([5]; AAN mice, LYC 5 and 20 mg/kg/d, Western-blot, RT-PCR, ELISA): reversed the expression of these genes in a dose-dependent manner | cell viability (NRK52E cells [6]; LYC 5 μM, 10 μM together with AAI, 24 h, dose-dependent): increased | Nrf2 intranuclear expression ([7]; AAI plus LYC intervention, dose-dependent): significant increase | content of ROS ([7]; AAI plus LYC intervention, dose-dependent, DCFH-DA): significant decrease | expression of NF-κB-p65, TNF-α, IL-6, IL-10, IL-1β, IκB and IL-12 in the kidney ([11]; LYC intervention): reversed the expression of these genes in a dose-dependent manner | Nrf2, Keap-1, HO-1, NQO1, GSH-PX and SOD expression in the kidneys ([11]; lycopene treatment): reversed the expression of these proteins | damaged renal tissue (HE and PAS staining) ([8]; AAN mice after lycopene intervention): significant improvement | body weight ([8]; AAN mice, AL20 group (LYC 20 mg/kg/d + AAI 10 mg/kg/day, 28 days)): increased | renal tubular structure (HE and PAS staining) ([8]; mice, LYC group (LYC 20 mg/kg/d alone)): intact without signs of lesions

accumulation of ALI in the kidney after 2 h (Aristolochic lactam): no accumulation
Compound: COc1cccc2c1cc1c3c(cc4c(c32)OCO4)C(=O)N1 [ALI, Aristolochic lactam]
